L major viab: reduces viability of Leishmania major promastigotes | 9% of 200,000 active | inhibition, % at 10 µM | AID 1063 | resazurin fluorescence viability; in the data active = inhibition above about 50%;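 note: promastigotes grown with compound for 44 hours at 28 °C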
CHOP inhibitor: CHOP inhibition in unfolded protein response; CHO-K1 CHOP-promoter luciferase, tunicamycin-induced, 15-18 h; inhibition, % at 10 µM; 3.8% of 220,000 active;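 active = compounds that reduced the stress-induced luciferase reporter signal by more than about 70% of percent inhibition, limit read from the data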;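 note: 0% = tunicamycin plus vehicle and 100% = wells without tunicamycin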
UPR CHOP act: activators of apoptotic arm of unfolded protein response (CHOP) | activation, % at 10 µM | CHO-CHOP luciferase reporter, UPR activation, luminescence; percent of tunicamycin response over DMSO baseline | 0.34% of 330,000 active | AID 449763;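 active = at 10 µM dose, activation of 40% or more, normalized to positive control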;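 note: 100% = tunicamycin at 10 µg/mL and 0% = DMSO alone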
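Evaluation: % reporter activation, DMSO baseline versus tunicamycin full activation; System: CHO-CHOP luciferase reporter cell line; Input: 500 cells/well; Incubation: 6 h compound treatment, 37 °C; Measured by: Steady-Glo luciferase luminescence; Dosing: one dose, 10 µM in 0.5% DMSO; Buffer or medium: F12 medium, 10% FBS; Benchmarks: positive tunicamycin 10 µg/mL, negative DMSO alone.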
Dynein cargo inh: blocks dynein driven cargo transport along microtubules | AID 1381 | z-score, hits read low | 3617.4 mouse cells, GR-EGFP nuclear translocation imaging; test concentration mostly 20 µM; stimulated with dexamethasone, 1 µM; hits give low values | 0.47% of 220,000 active;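 active = plate z-score of nuclear minus cytoplasmic receptor signal below a set negative limit, without overly bright fluorescence or cell loss, cut at about -3.5 in these data, passing the limit was not always enough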;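 note: z-score of nuclear minus cytoplasmic ring GR-EGFP intensity difference per well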
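Buffer or medium: tet-free, stripped-serum medium; Also added: dexamethasone, 1.0 µM final; Technique: high-content fluorescence imaging after fixation; Times: 48 h induction, 1 h compound, 30 min dex at 37 °C; Read-out: per-cell GR-EGFP intensity, nucleus versus surrounding cytoplasmic ring, well-averaged.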
UPR XBP1 act: adaptive UPR (XBP1) activation; CHO-XBP1 luciferase reporter, IRE1-XBP1 UPR activation, luminescence; percent of tunicamycin response, DMSO as zero; activation, % at 20 µM; 0.33% of 330,000 active; AID 463104;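 active = versus positive control, 20 µM dose yields 30% or more activation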;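 note: 100% = tunicamycin at 10 µg/mL and 0% = DMSO only wells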
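Material: CHO-XBP1 cells stably carrying IRE1-XBP1-driven luciferase reporter / Amount: 1000 cells per well / Compound: 20 µM, 1% DMSO / Times: 6 h treatment, 37 °C / Detection: luciferase luminescence / Measure: % activation of reporter signal versus tunicamycin and DMSO controls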
T cruzi repl: blocks replication of Trypanosoma cruzi | T. cruzi beta-gal in NIH3T3, luminescence, 90 h | inhibition, % (test concentration not listed) | 1.4% of 300,000 active;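 active = mean inhibition across valid replicates above about 55%, limit read from the data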;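 note: signal also drops with host cell toxicity which is not excluded here; 0% = plate median of DMSO wells and 100% = zero luminescence signal; higher percent means less beta-gal luminescence so fewer parasites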
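System – NIH/3T3 host cells with β-galactosidase reporter T. cruzi · Doses – single 50 nL compound addition per well in DMSO · Reagent – 5000 T. cruzi trypomastigotes/well · Medium – Low-serum DMEM with 2% FBS · Timing – ≥90 h infection period, 3 h prior cell attachment · Evaluation – parasite load inhibition, % · Technique – GalScreen luminescence, 60 min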
CHOP confirm: confirmation of CHOP induction inhibitors; 45% of 2,100 active; inhibition, % at 10 µM; CHO-CHOP promoter luciferase reporter, tunicamycin-induced, luminescence; shares compounds with CHOP inhibitor; AID 504437;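 active = mean of three repeat readings of reporter signal inhibition above a set limit, cut at about 70% in these data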;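 note: 0% = tunicamycin plus vehicle and 100% = wells lacking tunicamycin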
* hit, by the source's call; i = inactive; nt = no result given. Only a selection was taken, and hits are over-represented in it overall.

SMILES	L major viab	CHOP inhibitor	UPR CHOP act	Dynein cargo inh	UPR XBP1 act	T cruzi repl	CHOP confirm
COc1ccc(-c2nc3ccc(N4CCCC4)cc3c(=O)[nH]2)cc1OC	21.1	103.0*	3.0	-0.643	7.3	4.3	15.7
O=C(NCCN1CCOCC1)c1ccccc1-c1ccccc1	-7.3	14.2	2.9	0.655	-1.3	3.5	nt
CCC1C(c2ccccc2)N(C)C(c2ccccc2)CC1(O)c1ccccc1 (stereo unspecified)	53.0*	99.2*	0.2	-0.0468	9.4	59.5*	43.3
O=C(O)CN=CC1=C(O)CC(c2ccccc2)CC1=O (stereo unspecified)	nt	nt	-1.6	nt	-2.4	-1.7	nt
Oc1ccc(Cl)cc1-c1cc(-c2cccc(Br)c2)n[nH]1	99.2*	100.7*	2.4	-0.262	6.4	-13.2	-48.3
Cc1ccc(C(=O)COC(=O)c2cc(=O)[nH]c3ccccc23)cc1C	-2.9	102.4*	3.2	-1.12	-0.5	-2.7	15.4
CC(C)C(=O)NC(c1cccs1)c1cc([N+](=O)[O-])c2cccnc2c1O (stereo unspecified)	-6.7	38.8	1.6	0.331	-2.0	-11.0	nt
CC(=O)c1sc2nc(-c3cccs3)ccc2c1N	-7.8	-18.9	3.8	-0.694	1.4	6.3	nt
Cc1ccc(CNC(=O)COc2ccc(C)nc2[N+](=O)[O-])cc1	-3.2	24.1	-1.7	0.588	-0.1	1.0	nt
COCCn1c(=NC(=O)c2cc3ccccc3oc2=O)sc2cc(S(N)(=O)=O)ccc21	-7.7	100.9*	-1.8	i	-0.3	3.9	-20.9
CCN=C1S/C(=C\c2cc(OCC)c(O)cc2Br)C(=O)N1CC	4.7	108.5*	nt	-0.402	nt	-2.3	37.4
Cc1cnn(C(=S)NCCc2ccccc2)c1	-4.0	53.4	3.9	-0.944	-0.4	-2.0	nt
COc1ccc(C(=O)NC(C)CCn2cccn2)cc1OC1CCN(C(C)C)CC1 (stereo unspecified)	nt	nt	2.0	nt	-1.8	-4.4	nt
COc1ccccc1NCC(O)Cn1c2ccccc2c2ccccc21 (stereo unspecified)	44.2	100.0*	-1.3	-0.489	-0.1	38.2	41.0
COCCCNC(=O)c1cccn2c(=O)c3cc4ccccc4cc3nc12	89.6*	97.6*	7.2	-1.32	2.7	nt	58.3
Cc1ccccc1C(=O)NNC(=O)C(=O)N1CCCCC1	25.9	-20.6	-3.1	-0.024	-2.6	-1.3	nt
C/C(=N\Nc1ccc(S(N)(=O)=O)cc1[N+](=O)[O-])c1ccc2c(c1)OCO2	14.6	35.6	nt	0.314	nt	28.0	nt
c1ccc2c(c1)N1CCCN=C1N2CCN1CCCCC1	-2.7	-3.6	-3.2	-0.297	-2.2	-23.2	nt
C=C(C)[C@@H]1CC[C@]2(C(=O)O)CC[C@]3(C)[C@H](CC[C@@H]4[C@@]5(C)CC[C@H](O)C(C)(C)[C@@H]5CC[C@]43C)[C@@H]12	nt	102.9*	1.3	-0.227	12.1	-17.5	66.4
CCn1c(C)nc2cc(-c3nnc(-c4c(-c5ccccc5)noc4C)o3)ccc21	7.5	101.5*	5.7	2.25	16.8	30.8	85.2*
Cc1ccc(/C=N/N2C(=S)SC(C)(C)C2N(O)C(=O)Nc2ccc([N+](=O)[O-])cc2)cc1 (stereo unspecified)	41.0	103.1*	3.4	-0.602	5.8	25.2	78.1*
CN(C)S(=O)(=O)c1ccc(C(=O)Nc2nnc(SCc3cccc4ccccc34)s2)cc1	-12.6	103.2*	-1.0	-0.286	-1.9	-12.2	10.8
CCOC(=O)C1=C(O)/C(=C/c2ccc(CNC(=O)C(=O)Nc3ccc(C)cc3)o2)N=C1C	-3.4	105.7*	-2.5	-0.716	-2.1	-11.6	109.0*
Cc1ccc(C2CC2c2n[nH]c(=S)n2-c2ccc(C)cc2)cc1 (stereo unspecified)	1.2	100.4*	-0.5	1.85	0.4	7.4	0.0
CN1CCCC(OC(=O)c2cccc(Br)c2)C1 (stereo unspecified)	nt	nt	2.1	nt	-3.8	3.4	nt
